The record followed here is ChEMBL document CHEMBL4715825, “Synthesis and biological evaluations of marine oxohexadecenoic acids: PPARα/γ dual agonism and anti-diabetic target gene effects” (Eur J Med Chem, 2018).

Experiment [1] concerns the target T1, Peroxisome proliferator-activated receptor gamma (Homo sapiens) (UniProt P37231).
T1 sequence (whole entry): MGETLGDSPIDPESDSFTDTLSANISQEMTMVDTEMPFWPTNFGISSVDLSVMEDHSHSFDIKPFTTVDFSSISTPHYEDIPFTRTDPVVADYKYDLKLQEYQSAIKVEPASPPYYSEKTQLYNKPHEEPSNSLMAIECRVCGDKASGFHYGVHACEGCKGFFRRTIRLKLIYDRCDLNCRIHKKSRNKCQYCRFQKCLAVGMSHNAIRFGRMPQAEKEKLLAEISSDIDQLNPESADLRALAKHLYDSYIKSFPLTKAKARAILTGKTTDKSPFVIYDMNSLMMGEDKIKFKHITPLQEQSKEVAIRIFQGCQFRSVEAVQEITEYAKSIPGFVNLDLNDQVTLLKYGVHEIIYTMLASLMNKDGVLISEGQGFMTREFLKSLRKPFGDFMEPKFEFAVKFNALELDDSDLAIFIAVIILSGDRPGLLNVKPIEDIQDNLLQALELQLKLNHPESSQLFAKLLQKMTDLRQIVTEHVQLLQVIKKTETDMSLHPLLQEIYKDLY
Briefly: Agonist activity at human PPARgamma in 8 day differentiated human SGBS cells assessed as increase in SLC2A4 gene expression at 25 uM incubated for 24 hrs by SYBR-green based qPCR analysis. It counts as cell-based. As to conditions: filed as agonist. Background: In qPCR the cycle at which signal appears reflects the starting amount.

Experiment [2] concerns the target T2, Peroxisome proliferator-activated receptor alpha (Homo sapiens) (UniProt Q07869).
T2 sequence (whole entry): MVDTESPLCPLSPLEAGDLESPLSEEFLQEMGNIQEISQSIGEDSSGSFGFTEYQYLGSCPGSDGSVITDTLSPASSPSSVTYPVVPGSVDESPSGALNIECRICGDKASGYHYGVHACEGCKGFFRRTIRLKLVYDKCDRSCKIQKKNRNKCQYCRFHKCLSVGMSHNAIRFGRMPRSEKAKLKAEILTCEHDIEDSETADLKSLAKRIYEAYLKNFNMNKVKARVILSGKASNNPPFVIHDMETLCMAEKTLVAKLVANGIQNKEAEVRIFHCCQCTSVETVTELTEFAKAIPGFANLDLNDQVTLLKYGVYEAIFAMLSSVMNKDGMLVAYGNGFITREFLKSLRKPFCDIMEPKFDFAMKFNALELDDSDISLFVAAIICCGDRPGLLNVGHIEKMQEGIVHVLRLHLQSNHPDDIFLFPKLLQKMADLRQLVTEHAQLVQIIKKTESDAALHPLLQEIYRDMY
The experiment is described as follows: Agonist activity at recombinant human PPARalpha LBD (168 to 468 residues) expressed in African green monkey COS-1 cells at 25 to 50 uM incubated for 18 hrs by luciferase reporter gene assay. The settings on record: filed as agonist, dose 25-50 µM. In kind it is cell-based. The method in brief:
(§1)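 Transient Gal4 one-hybrid assay in COS-1 cells (7×10^4 per well), transfected 24 h after seeding. Plasmids were Gal4-DBD fused to the human nuclear receptor LBD, a 5×UAS-SV40 luciferase reporter and pRL-CMV Renilla control. Ligand in DMSO (final 0.1%) was added 5 h post-transfection. Dual-luciferase activity was read after 18 h, expressed as RLU, from three biological replicates in quadruplicate.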
A general note: In a reporter assay the amount or activity of a reporter protein is the signal.

Experiment [3] concerns the target T1, Peroxisome proliferator-activated receptor gamma (Homo sapiens). Briefly: Agonist activity at human PPARgamma in 8 day differentiated human SGBS cells assessed as decrease in IL-1 beta gene expression at 25 uM incubated for 24 hrs by SYBR-green based qPCR analysis. It counts as cell-based. The settings on record: filed as agonist.
Experiment [4] concerns the target T2, Peroxisome proliferator-activated receptor alpha (Homo sapiens). Briefly: Agonist activity at human PPARalpha in human HuH-7 cells assessed as increase in ANGPTL4 gene expression at 50 uM incubated for 24 hrs by SYBR-green based qPCR analysis. It counts as cell-based. As to conditions: filed as agonist. The method in brief: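 Cells were seeded at 2×10^5 per well and treated 24 h later with compound in DMSO (final 0.1%). The next day, cells were washed and scraped into RLT buffer. RNA was isolated, and target gene mRNA was quantified by SYBR-green qPCR with specific primers.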

Experiment [5] has as its system SGBS. Briefly: Induction of adipogenesis in 8 day differentiated human SGBS cells assessed as increase in SCD1 mRNA expression at 25 uM measured upto 12 days by qRT-PCR analysis. In kind it is functional, cell-based. As to conditions: time day <=12. The method, boiled down:
(§2)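 SGBS cells were grown to confluence (day 0). Quickdiff medium was supplemented with compound or rosiglitazone for 4 days, followed by 3FC medium. DMSO or DMSO:BSA served as control. RNA was harvested on days 0, 4, 8 and 12, and expression was measured by SYBR-green qPCR. Data are mean ± SEM of at least three biological replicates in duplicate.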

For experiment [6], the target named is T3, Peroxisome proliferator-activated receptor alpha (Homo sapiens, UniProt Q07869).
T3 sequence (Q07869 whole entry): T2 sequence (whole entry)
Briefly: Agonist activity at recombinant human PPARalpha LBD (168 to 468 residues) expressed in African green monkey COS-1 cells incubated for 18 hrs by luciferase reporter gene assay. In kind it is cell-based. The method in brief: as §1

The next experiment relates to COS-1. Briefly: Agonist activity at recombinant full length human PPARalpha/gamma/RXRalpha expressed in African green monkey COS-1 cells assessed as induction of CPT1A driven luciferase reporter activity at 25 uM incubated for 18 hrs by dual luciferase reporter gene assay. In kind it is cell-based. The settings on record: filed as agonist. The method, boiled down: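 COS-1 cells were kept in DMEM/10% FBS at 37 °C, 5% CO2, and seeded at 7×10^4 per well. After 24 h they were lipofected with full-length PPAR and RXR expression plasmids, a PLIN1- or CPT1A-driven luciferase reporter and pRL-CMV Renilla control. Compound in DMSO (final 0.1%) was added 5 h later. After 18 h, cells were lysed for Dual-Luciferase readout. Three biological replicates were run in quadruplicate.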

Experiment [7] deals with T2, Peroxisome proliferator-activated receptor alpha (Homo sapiens). The experiment is described as follows: Agonist activity at human PPARalpha in 8 day differentiated human SGBS cells assessed as increase in FABP4 gene expression at 25 uM incubated for 24 hrs by SYBR-green based qPCR analysis. In kind it is cell-based. The method in brief:
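SGBS preadipocytes were seeded at passage P6-P8 and grown to confluence. They were differentiated for 4 days in Quickdiff (3FC plus dexamethasone, IBMX and rosiglitazone), then kept in 3FC with medium renewed every fourth day. On day 8, cells were stimulated for 24 h in 3FC with compound:BSA or rosiglitazone. SYBR-green qPCR used gene-specific primers. Data are mean ± SEM of three biological replicates in duplicate.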

The test system of experiment [8] is SGBS. Briefly: Effect on diabetic complication pathway in 8 day differentiated human SGBS cells assessed as downregulation of TNF signalling genes at 25 uM incubated for 8 days by Illumina sequencing method. In kind it is functional, cell-based. The method in brief:
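SGBS cells were differentiated 4 days in Quickdiff supplemented with compound:BSA or rosiglitazone, then 4 days in 3FC. Total RNA was extracted, and strand-specific TruSeq libraries were sequenced on NextSeq 500 (2×75 bp paired-end). Reads were aligned to hg19 with Tophat/Bowtie and counted as RPKM by Cufflinks. Values are log2 fold over day 0 cells, grouped into KEGG gene sets (n = 2-4).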

The subject of experiment [9] is SGBS. The experiment is described as follows: Induction of adipogenesis in 8 day differentiated human SGBS cells assessed as increase in CEBPB mRNA expression at 25 uM measured upto 12 days by qRT-PCR analysis. As to conditions: time day <=12. In kind it is functional, cell-based. The method in brief:
as §2

Experiment [10] has as its target T1, Peroxisome proliferator-activated receptor gamma (Homo sapiens). The experiment is described as follows: Agonist activity at human PPARgamma in 8 day differentiated human SGBS cells assessed as decrease in CXCL5 gene expression at 25 uM incubated for 24 hrs by SYBR-green based qPCR analysis. In kind it is cell-based. The settings on record: filed as agonist.

SMILES strings stand for the structures. Calls of active or inactive are those of the source. The rule behind the calls is not given here.

For `CCCCC/C=C/C(=O)CCCCCCCC(=O)O`, the outcome (in [1]; in experiment [2]; in experiment [3]; in [4]; in the experiment on SGBS [5]; in the experiment on COS-1) was Active. The result (in the experiment on SGBS [8]; in the experiment with SGBS [9]; in experiment [10]) was Active. Besides, the 50% effective concentration (EC50) – broadly, the concentration at which the effect is half-maximal – in experiment [6] stood at 26 µM. In experiment [7], the result was inactive.
Regarding `CCCCCCCC(=O)/C=C/CCCCCC(=O)O`, the result (in experiment [1]; in [2]; in experiment [3]; in [4]; in the experiment on SGBS [5]; in the experiment with COS-1) was Active. The outcome (with SGBS [8]; in the experiment with SGBS [9]; in experiment [10]) was Active. For the same compound, the EC50 in [6] came out at 20 µM. Besides, the outcome in experiment [7] was inactive.
